Results on 167 variants are retold here after the RNAGym collection of RNA variant scans (doi:10.1126/science.aae0568).

B1: tRNA (parent)
chain: GUUCCGUUGGCGUAAUGGUAACGCGUCUCCCUCCUAAGGAGAAGACUGCGGGUUCGAGUCCCGUACGGAACG

Variants at the floor of the assay were thinned out.

This series covers variants of B1. Kind of series: yeast fitness relative to wild type (ratio to wild type); higher = fitter; tRNA-Arg(CCU), competitive growth, 37 C, YPD. In a few lines:
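Gene amplicons from the start population and from each of six end populations were read by 100-nucleotide paired-end sequencing. Those end populations came from pooled Saccharomyces cerevisiae strains carrying tRNA-Arg(CCU) gene variants at the native locus, competed in YPD at 37°C for 24 hours. Fitness relative to wild type was worked out from changes in genotype frequencies. Genotypes needed ≥ 100 starting reads, and estimates < 0.5 were set to 0.5.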
With A20G C22U C31G C66U, the yeast fitness was not above 0.5.

Turning to A20U C22U C46U A57G, the yeast fitness was not above 0.5.

A20G C46U G50C C61A A70C: the yeast fitness came out at 0.7.

With A20U C27G C34A C46G C55A, the yeast fitness was not above 0.5.

In the case of A20G U32A, the yeast fitness worked out at 0.719.

For A20G C34U A40U A42U U64A, the yeast fitness is not above 0.5.

Regarding A20G C33A G44A C61U, the yeast fitness was 0.553.

Take A20G C22G G56A G67A: the yeast fitness was not above 0.5.

As for A20G C33U C49G G50C, the yeast fitness is not above 0.5.

Turning to A20G G48A C49G U59A, the yeast fitness is not above 0.5.

Regarding A20G C33U A40G C62G A70U, the yeast fitness was not above 0.5.

For the variant A20G G25A C34A G50C, the yeast fitness turned out to be 0.578.

As to A20G C60A A70U, the yeast fitness was 0.605.

On to A20G C60A A70C, for which the yeast fitness was 0.556.

With A20U A36C C49A C66G, the yeast fitness is not above 0.5.

For A20U A36G C55U, the yeast fitness worked out at 0.573.

As to A20U C24G C55A, the yeast fitness was not above 0.5.

In the case of A20G U28A A69C, the yeast fitness is not above 0.5.

For A20G C29U A37G C66U, the yeast fitness was not above 0.5.

For the variant A20G C34U A43C A57U G58A C62G, the yeast fitness is not above 0.5.

For the variant A20G C34U G38A A43G G68U, the yeast fitness is not above 0.5.

With A20G G50C C61U, the yeast fitness was not above 0.5.

As to A20G U32A C34G A43G G50C U64A, the yeast fitness is not above 0.5.

As for A20G U59G, the yeast fitness was 0.921.

As for A20G U59A, the yeast fitness was determined as 0.79.

Turning to A20G U59C, the yeast fitness was found to be 0.972.

Regarding A20U A70U, the yeast fitness turned out to be 0.988.

With A20G G25C C61U A65G, the yeast fitness was determined as 0.647.

As for A20G C22U, the yeast fitness turned out to be 0.751.

As for A20G C62A, the yeast fitness was 0.715.

As for A20G C62G, the yeast fitness came to 0.804.

On to A20G C27A G48A, for which the yeast fitness was 0.762.

As for A20G G23A G38C, the yeast fitness is 0.656.

On to A20G U28G A69U, for which the yeast fitness was not above 0.5.

In the case of A20U A40C A42U, the yeast fitness was not above 0.5.

Take A20G C33A A36C U47A C66A: the yeast fitness is not above 0.5.

Regarding A20G G63A, the yeast fitness came to 0.903.

For the variant A20G G63C, the yeast fitness was determined as 0.837.

Consider A20G C29G A37G G67C, for which the yeast fitness is not above 0.5.

With A20U A21U A65U G67A, the yeast fitness was not above 0.5.

As for A20U A36G, the yeast fitness was 0.766.

On to A20U A36C, for which the yeast fitness worked out at 0.627.

In the case of A20G C30G, the yeast fitness stood at 0.593.

As for A20G C30A, the yeast fitness was 1.

Turning to A20G C30U, the yeast fitness turned out to be 0.871.

In the case of A20G C22U C49U, the yeast fitness turned out to be 0.682.

Take A20G G41A G67C: the yeast fitness was determined as 0.601.

With A20G C22G C49G, the yeast fitness turned out to be 0.568.

Turning to A20U A57U A65C A70G, the yeast fitness is not above 0.5.

On to A20G U26A A45C, for which the yeast fitness came out at 0.519.

For A20G G39U A40C, the yeast fitness is not above 0.5.

Take A20U C27G C30G A43G A65C G68C: the yeast fitness is not above 0.5.

As to A20U A45C A65G, the yeast fitness stood at 0.576.

As for A20G C24U A65C, the yeast fitness was 0.653.

As for A20G C27U G58C, the yeast fitness amounted to 0.78.

Regarding A20U C22U C34A U64C, the yeast fitness was not above 0.5.

With A20G G23A C33G, the yeast fitness turned out to be 0.629.

For the variant A20G U64G A70C, the yeast fitness was 0.619.

Turning to A20G C27G G52A, the yeast fitness was determined as 0.551.

For A20G C22G C27G C30U C31G G51C A65G, the yeast fitness stood at 0.563.

For A20G C46A C61G, the yeast fitness was not above 0.5.

In the case of A20G G68C, the yeast fitness came out at 0.758.

In the case of A20G G68U, the yeast fitness was 0.866.

As to A20G C46U A70G, the yeast fitness came to 0.794.

A20U A45U C55G: the yeast fitness was found to be 0.533.

Consider A20U C24G A70G, for which the yeast fitness was not above 0.5.

In the case of A20G U35C G56C G68C, the yeast fitness is not above 0.5.

For A20G U32C A57G, the yeast fitness was found to be 0.724.

Consider A20U C29G C33U, for which the yeast fitness was 0.609.

Take A20G C24A C29G A37U G39A: the yeast fitness is not above 0.5.

On to A20G C31U A36U, for which the yeast fitness stood at 0.53.

Regarding A20G G51A, the yeast fitness turned out to be 0.859.

Take A20G C22A C24U: the yeast fitness was 0.589.

In the case of A20G C29U A57C, the yeast fitness was not above 0.5.

As to A20G G38A U47C, the yeast fitness was 0.685.

Regarding A20U C22U C33U, the yeast fitness is not above 0.5.

On to A20G G48A A70G, for which the yeast fitness worked out at 0.803.

For A20G C30A G48A U53G, the yeast fitness was 0.505.

In the case of A20G C33A A43U G44A A69C, the yeast fitness is not above 0.5.

As to A20U A37C C46G, the yeast fitness came out at 0.528.

With A20G U32C G67C, the yeast fitness amounted to 0.735.

On to A20U C22A C61A C62G, for which the yeast fitness is not above 0.5.

For the variant A20G U28C G68C, the yeast fitness worked out at 0.664.

For A20G U35G, the yeast fitness was determined as 0.708.

For the variant A20G U35C, the yeast fitness was found to be 0.836.

For the variant A20U C29A C30U A36U A70C, the yeast fitness was 0.594.

Regarding A20G C24A C27A A42G A69C, the yeast fitness came out at 0.56.

For A20G C27A C46A, the yeast fitness came to 0.737.

With A20G C66U, the yeast fitness came to 0.857.

Take A20G C66G: the yeast fitness amounted to 0.809.

On to A20G C29U U47G C49U, for which the yeast fitness is not above 0.5.

Consider A20U A40G G44C, for which the yeast fitness was not above 0.5.

A20G C24U C33U A43C: the yeast fitness was not above 0.5.

As to A20G C22G U47C, the yeast fitness was 0.647.

As for A20G G23A C24G C60G, the yeast fitness was not above 0.5.

For A20G G67U, the yeast fitness is 0.965.

For A20G G67C, the yeast fitness stood at 0.861.

In the case of A20U C29G, the yeast fitness amounted to 0.721.

A20G U28C C49A: the yeast fitness is not above 0.5.

In the case of A20U C24A A40C G50C C66U, the yeast fitness is not above 0.5.

As for A20G G23C G38C, the yeast fitness was not above 0.5.

For A20G U64C C66G, the yeast fitness is not above 0.5.

A20U A57G: the yeast fitness was found to be 0.752.

Regarding A20U A57C, the yeast fitness was determined as 0.644.

For the variant A20G C29G A40G C49G, the yeast fitness is not above 0.5.

As for A20U A43C G48A C62U, the yeast fitness was determined as 0.787.

Turning to A20G C31U A65U, the yeast fitness stood at 0.695.

For A20G U26C A37C G68A, the yeast fitness was not above 0.5.

For A20U A43G A65C, the yeast fitness is not above 0.5.

As for A20U A21U A69U, the yeast fitness was determined as 0.675.

As to A20G G56U A65G, the yeast fitness came to 0.587.

With A20U A21C C31A, the yeast fitness is not above 0.5.

Turning to A20U A21G C31U C46A, the yeast fitness is not above 0.5.

With A20G U28C, the yeast fitness stood at 0.934.

For A20U A45G C46U C66U, the yeast fitness came out at 0.626.

For A20G C29A A70U, the yeast fitness came out at 0.557.

Regarding A20U C27G C34U U35C A36C, the yeast fitness amounted to 0.921.

As to A20G G50A A57U, the yeast fitness came to 0.542.

As to A20G G25A C33U G39A A57G U59C, the yeast fitness was not above 0.5.

Take A20U A42C C60A: the yeast fitness was not above 0.5.

Consider A20G C27G G48A, for which the yeast fitness is not above 0.5.

On to A20G G39C, for which the yeast fitness came to 0.829.

With A20G G39A, the yeast fitness was determined as 0.955.

As for A20G G38C C66A, the yeast fitness is not above 0.5.

As for A20U A65G, the yeast fitness came to 0.986.

A20U A65U: the yeast fitness was determined as 0.705.

On to A20G G50C C61A A69G, for which the yeast fitness was not above 0.5.

For A20U A36G U54C C55G, the yeast fitness is not above 0.5.

Take A20G G39C G48A: the yeast fitness turned out to be 0.924.

Turning to A20G U28A U53A, the yeast fitness was not above 0.5.

As for A20U A36C A43U, the yeast fitness is 0.641.

A20G G38C: the yeast fitness came to 0.789.

A20G U35C A36G: the yeast fitness amounted to 0.727.

For the variant A20G C34A U47A C61G, the yeast fitness was not above 0.5.

On to A20G C34G C62U, for which the yeast fitness is not above 0.5.

With A20G C60G A70C, the yeast fitness worked out at 0.604.

With A20G C30G G56C C62U, the yeast fitness is not above 0.5.

A20G C27G: the yeast fitness stood at 0.608.

With A20G C27A, the yeast fitness was 0.933.

For the variant A20G C27U, the yeast fitness was 1.1.

Regarding A20G C33G U53A, the yeast fitness is not above 0.5.

For the variant A20U C22A U32G, the yeast fitness was not above 0.5.

Regarding A20G U26A U35A A37U, the yeast fitness was 0.55.

On to A20G C31U, for which the yeast fitness was 0.995.

Regarding A20G C31G, the yeast fitness stood at 0.966.

With A20G C31A, the yeast fitness turned out to be 0.8.

With A20U C29A C30A U53G C62A, the yeast fitness is 0.545.

Regarding A20G C49U, the yeast fitness turned out to be 0.922.

With A20G C49G, the yeast fitness amounted to 0.855.

Regarding A20G C33G C49A U54G A65G, the yeast fitness is not above 0.5.

Turning to A20G U28G A57U C62U, the yeast fitness was not above 0.5.

A20G C30A C55A G68A: the yeast fitness was not above 0.5.

Consider A20G U54A, for which the yeast fitness was 0.681.

As to A20G U54G, the yeast fitness was 0.524.

With A20G C31G U64C, the yeast fitness came to 0.694.

A20G G41A A70G: the yeast fitness was found to be 0.571.

For A20G C27A C46G U53A C60G G67C, the yeast fitness was not above 0.5.

As to A20G C33A G44A, the yeast fitness came to 0.535.

For the variant A20G G25A C55A, the yeast fitness was not above 0.5.

With A20U A21G C31U, the yeast fitness is 0.609.

As for A20G G25C C49U, the yeast fitness was 0.76.

Regarding A20G G25C C49A, the yeast fitness is not above 0.5.

A20U C24U C30A C46G G48A: the yeast fitness was not above 0.5.

On to A20G G23A G38C G63A C66A, for which the yeast fitness was not above 0.5.

A20U A40G G44C G58C: the yeast fitness turned out to be 0.574.

For the variant A20G U47G G68U, the yeast fitness was not above 0.5.

With A20G G25A C66U, the yeast fitness was 0.682.
